This note sets out measurements from ChEMBL document CHEMBL4402517, “Rational modification of Mannich base-type derivatives as novel antichagasic compounds: Synthesis, in vitro and in vivo evaluation” (Bioorg Med Chem, 2019).

Calls of active or inactive are those of the source. The calls are words filed in the database; no cut-off is given here. Where only a bound is given, the exact number is not on record here.

Data set [1] in a line: Selectivity index, ratio of IC50 for African green monkey Vero cells to IC50 for Trypanosoma cruzi IRHOD/CO/2008/SN3;DTU 1 trypomastigote forms. Type of data set: toxicity. Particulars: read-out: Selectivity Index. Summed up:
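Bloodstream trypomastigotes were taken from BALB/c mice by cardiac puncture and diluted in RPMI with 10% FBS at 2 × 10^6/mL. They were incubated with 3.1–50.0 µM for 24 h at 37 °C in 5% CO2 and counted in a Neubauer chamber. Triplicate, at least three experiments; nonlinear regression.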

Data set [2] has as its system Trypanosoma cruzi. Put plainly: Antitrypanosomal activity against Trypanosoma cruzi MHOM/Pe/2011/Arequipa;DTU 5 bloodstream trypomastigote infected in BALB/c mouse assessed as parasite-free heart in acute phase at 20 mg/kg/day, po administered for 5 consecutive days starting from day 8 post infection followed by cyclophosphamide induced immunosuppression on day 80 post infection measured after day 100 post infection by PCR method relative to control. It counts as functional. Summed up: (§1)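 Female BALB/c mice (10–12 weeks, three per group) were infected i.p. with 5 × 10^5 Arequipa bloodstream trypomastigotes. Dosing was oral, 20 mg/kg/day for 5 days, as a suspension in 5% DMSO/0.5% HPMC. Cyclophosphamide 200 mg/kg i.p. was given at day 80 pi. At necropsy (day 100) tissues were tested by PCR on the splice leader region (primers TC/TC1, 300 bp). Scored as x/3 mice positive.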

Data set [3] is described as follows: Selectivity index, ratio of IC50 for African green monkey Vero cells to IC50 for Trypanosoma cruzi MHOM/Pe/2011/Arequipa; DTU 5 amastigote forms. Type of data set: toxicity. The settings on record: read-out: Selectivity Index. Summed up:
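Vero cells (1 × 10^4/well) were infected with trypomastigotes at MOI 10:1 for 24 h and washed with PBS. They were then exposed to 3.1–50 µM for 72 h at 37 °C in 5% CO2, and amastigotes were counted after Giemsa staining. Triplicates in two determinations; nonlinear regression.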

Data set [4] is described as follows: Toxicity in BALB/c mouse infected with Trypanosoma cruzi MHOM/Pe/2011/Arequipa;DTU 5 bloodstream trypomastigote assessed as increase in serum alanine aminotransferase level in acute phase at 20 mg/kg/day, po administered for 5 consecutive days starting from day 8 post infection and measured at day 14 post infection by biochemical analysis relative to control. Type of data set: organism-based. Particulars: in vivo. In outline:
(§2)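 Female BALB/c mice (10–12 weeks, 14–20 g; groups of three) were infected i.p. with 5 × 10^5 Arequipa bloodstream trypomastigotes. Dosing was oral at 20 mg/kg/day for 5 days, from day 8 pi (acute) or day 70 pi (chronic), as a 2 mg/ml suspension in 5% DMSO/0.5% HPMC; controls received vehicle. Cyclophosphamide 200 mg/kg i.p. was given at day 80 pi. Serum was collected 2 days post-treatment and at necropsy by cardiac puncture and compared with infected untreated controls.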

Data set [5] is described as follows: Toxicity in BALB/c mouse infected with Trypanosoma cruzi MHOM/Pe/2011/Arequipa;DTU 5 bloodstream trypomastigote assessed as decrease in serum creatine kinase muscle to brain ratio level in chronic phase at 20 mg/kg/day, po administered for 5 consecutive days starting from day 70 post infection measured on day 100 post infection relative to control. Particulars: in vivo. It counts as organism-based. More on the design: scale not given: the % may be the effect or the level left. In outline: as §2

A short description of data set [6]: Toxicity in BALB/c mouse infected with Trypanosoma cruzi MHOM/Pe/2011/Arequipa;DTU 5 bloodstream trypomastigote assessed as decrease in serum creatine kinase muscle to brain ratio level in chronic phase at 20 mg/kg/day, po administered for 5 consecutive days starting from day 70 post infection and measured at day 76 post infection relative to control. Type of data set: organism-based. More on the design: scale not given: the % may be the effect or the level left. The settings on record: in vivo. In outline:
as §2

Data set [7] relates to Trypanosoma cruzi. Kind of data set: Antitrypanosomal activity against Trypanosoma cruzi MHOM/Pe/2011/Arequipa;DTU 5 bloodstream trypomastigote infected in BALB/c mouse assessed as parasite-free muscle in acute phase at 20 mg/kg/day, po administered for 5 consecutive days starting from day 8 post infection followed by cyclophosphamide induced immunosuppression on day 80 post infection measured after day 100 post infection by PCR method relative to control. It counts as functional. Summed up: as §1

The test system of data set [8] is Trypanosoma cruzi. Kind of data set: Antitrypanosomal activity against Trypanosoma cruzi MHOM/Pe/2011/Arequipa;DTU 5 epimastigote assessed as effect on acetate excretion at IC50 after 72 hrs by H NMR method relative to control. Type of data set: functional, organism-based. In outline:
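Cells were spun at 800 × g for 10 min and culture supernatants analysed by 1H NMR. Catabolite peaks were expressed as % variation versus untreated parasites.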

In data set [9] the test system is Trypanosoma cruzi. Put plainly: Antitrypanosomal activity against Trypanosoma cruzi MHOM/Pe/2011/Arequipa;DTU 5 bloodstream trypomastigotes infected in BALB/c mouse assessed as parasite-free stomach in chronic phase at 20 mg/kg/day, po administered for 5 consecutive days starting from day 70 post infection followed by cyclophosphamide induced immunosuppression on day 80 post infection measured after day 100 post infection by PCR method relative to control. Type of data set: functional. Summed up: as §1

Data set [10] deals with Trypanosoma cruzi. Put plainly: Antitrypanosomal activity against Trypanosoma cruzi MHOM/Pe/2011/Arequipa;DTU 5 bloodstream trypomastigotes infected in BALB/c mouse assessed as reduction in serum Ig-G level in acute phase at 20 mg/kg/day, po administered for 5 consecutive days starting from day 8 post infection and measured at day 79 post infection by ELISA. It counts as functional, organism-based. In outline:
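Sera came from infected BALB/c mice (three per group) dosed orally at 20 mg/kg/day for 5 days. Sampling points: 2 days after treatment, the day before immunosuppression (acute only) and necropsy day. Anti-T. cruzi IgG was measured by indirect ELISA using parasite Fe-SOD as antigen, read as OD at 492 nm.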

Data set [11] can be described thus: Selectivity index, ratio of IC50 for African green monkey Vero cells to IC50 for Trypanosoma cruzi MHOM/Pe/2011/Arequipa;DTU 5. It counts as toxicity. The settings on record: read-out: Selectivity Index. Summed up: (§3)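 SI = Vero IC50 / epimastigote IC50. Vero cells were grown in RPMI-1640 with 10% FBS, seeded at 0.8 × 10^4 cells/well, exposed to 10.0–200.0 µM for 72 h, then given MTT for 4 h. Epimastigotes were grown in MTL with 10% FBS at 28 °C, 5 × 10^5/mL, exposed to 6.3–50 µM for 48 h, then resazurin for 24 h (570/600 nm). IC50s came from nonlinear regression.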

In data set [12] the test system is Trypanosoma cruzi. Kind of data set: Antitrypanosomal activity against Trypanosoma cruzi MHOM/Pe/2011/Arequipa;DTU 5 bloodstream trypomastigote infected in BALB/c mouse assessed as parasitemia reactivation in acute phase at 20 mg/kg/day, po administered for 5 consecutive days starting from day 8 post infection followed by cyclophosphamide induced immunosuppression on day 80 post infection by Neubauer chamber relative to control. Type of data set: functional. In outline: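 Female BALB/c mice (three per group) were infected i.p. with 5 × 10^5 Arequipa bloodstream trypomastigotes and treated orally at 20 mg/kg/day for 5 days (vehicle 5% DMSO/0.5% HPMC). Once parasitemia was undetectable (day 80 pi), cyclophosphamide 200 mg/kg was given i.p. Bloodstream parasites were then counted to give % reactivation versus untreated controls.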

A short description of data set [13]: Selectivity index, ratio of IC50 for African green monkey Vero cells to IC50 for Trypanosoma cruzi TINF/CH/1956/Tulahuen;DTU 6. The settings on record: read-out: Selectivity Index. It counts as toxicity. In outline: as §3

With `O=C(CCN1CCN(c2ccc(Cl)cc2)CC1)c1ccc(O)cc1`, the selectivity ratio in data set [1] is 50.9; in data set [3] it was 20.4; in data set [11], 5.6; in [13], 9.8. The Activity in the data set with Trypanosoma cruzi [2] is reported as 50%; in [4], more than 40%; in [5], “<= 20%”; in data set [6] it was “<= 30%”; in the data set with Trypanosoma cruzi [7], 50%; in the data set with Trypanosoma cruzi [9] it was 63%. Moreover, the Activity in the data set with Trypanosoma cruzi [12] worked out at 25%. Also, the result in the data set on Trypanosoma cruzi [8] and with Trypanosoma cruzi [10] was Active.
With `O=C(CCN1CCN(c2ccc(C(F)(F)F)cc2)CC1)c1ccc(O)cc1`, the selectivity ratio in [1] was determined as 51; in data set [3] it was 17.4; in data set [11], 4.7; in data set [13], 7.2. The Activity is on record as 13% in the data set with Trypanosoma cruzi [2]; more than 40% in data set [4]; “<= 30%” in data set [5]; “<= 30%” in [6]; 13% in the data set with Trypanosoma cruzi [7]; 50% in the data set with Trypanosoma cruzi [9]. Besides, the Activity with Trypanosoma cruzi [12] amounted to 85%. The result in the data set on Trypanosoma cruzi [8] and with Trypanosoma cruzi [10] was Active.
Take `O=C(Cn1ccnc1[N+](=O)[O-])NCc1ccccc1` [BENZNIDAZOLE]: the selectivity ratio in data set [1] is more than 6; in data set [3] it was more than 67.2; in data set [11], more than 7.6; in data set [13] it was more than 7.9. Besides, the Activity with Trypanosoma cruzi [2] is given as 25%; in data set [4], more than 40%; in data set [5], “<= 10%”; in data set [6], “<= 30%”; with Trypanosoma cruzi [7], 25%; with Trypanosoma cruzi [9] it was 38%. The Activity in the data set on Trypanosoma cruzi [12] was found to be 65%. Besides, the outcome in the data set on Trypanosoma cruzi [8] and with Trypanosoma cruzi [10] was Active.
